Measured values published in PubChem BioAssay AID822 (SRMLSC, 2007).

Each compound was assayed on HUVEC proliferation, viability ATP luminescence (assay: HUVEC proliferation inhibition, dose response, cell-based, ATP luminescence (AID 822);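 also: cells exposed to compound for 72 h before the ATP read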).
In short: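 Material: HUVEC. Input: 1250 cells per well. Medium: endothelial basal medium (EBM) with 2% fetal bovine serum, collagen-coated wells. Compound: 0.039–20 µM, 0.2% DMSO. Times: compound treatment 72 h, 37 °C. Technique: CellTiter-Glo ATP luminescence. Read-out basis: % viability and fitted EC50. Format: collagen-coated multiwell plates.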
Compound `O=C(Nc1ccc2nn(-c3ccccc3)nc2c1)c1ccc2c(c1)OCCO2` has an EC50 of 20 µM. For `CC1CC(C)(C)CC2(C1)NC(=S)N(c1ccccc1)N2` (centres undefined), the EC50 was 12.3 µM. With `Cc1cc(N2CCCCC2)nc2ccc(NC(=O)c3ccc(Br)o3)cc12` the EC50 was 17.2 µM. `COc1cccc(-c2nnc(Nc3nc4c(F)cccc4s3)o2)c1` showed an EC50 of 8.57 µM. `O=C(c1nn2c(C(F)(F)F)cc(-c3ccco3)nc2c1Br)N1CCCc2ccccc21` showed an EC50 of 14.8 µM. In the case of `Cc1nc(Nc2ccc3c(c2)OCCO3)c2nnn(Cc3ccccc3Cl)c2n1`, the EC50 is reported as 7.13 µM. In the case of `Cc1ccccc1NC(=O)CSC(N)=O`, the EC50 is reported as 19 µM. `CCn1c2c(c3cc(Br)ccc31)CCC/C2=N\O` gave an EC50 of 15.2 µM. In the case of `CCCCCCOC(=O)C(C#N)c1nc2ccccc2nc1N1CCN(C)CC1` (centres undefined), the EC50 is reported as 10 µM. Compound `Nc1c(C(=O)NCc2ccccc2)nnn1Cc1cccc(Cl)c1` has an EC50 of 13.9 µM. With `CCCc1cc(C(=O)Cc2ccc(F)cc2)c(O)cc1O` the EC50 was 10 µM. For `Cc1ccc(C2(C(F)(F)F)N=C3Sc4cc(C)cc(C)c4N3C(=O)N2)cc1` (centres undefined), the EC50 was 11 µM. Work on `Cc1nn(Cc2ccc(Cl)c(Cl)c2)c(C)c1NC(=O)c1cc(-c2ccc3c(c2)OCO3)on1` yielded an EC50 of 1.35 µM. Compound `CCn1c(=O)cc(C(=O)OC)sc1=Nc1ccc(F)c(F)c1` has an EC50 of 11.7 µM. In the case of `O=C(/C=C/c1ccc(Cl)cc1)c1cccnc1`, the EC50 is reported as 17.2 µM. For `Cc1cccc(N2CCN(C(=O)Cn3sc4nc(C)cc(C)c4c3=O)CC2C)c1` (centres undefined), the EC50 was 12.4 µM. Compound `CN(C)c1ccc(-c2nn3c(-c4ccc(Cl)cc4Cl)nnc3s2)cc1` has an EC50 of 14.8 µM. For `CCOC(=O)/C=C/S(=O)(=O)c1ccc(NC(C)=O)cc1`, the EC50 was 15.8 µM. In the case of `COc1ccc(CN=C(C)c2c(C(F)(F)F)[nH]n(-c3nc4ccccc4s3)c2=O)cc1`, the EC50 is reported as 5.87 µM. Compound `CC1(C)Cc2c(C#N)c(N3CCN(C(=O)c4ccco4)CC3)nc(Cc3ccccc3)c2CO1` has an EC50 of 7.74 µM. For `Cn1c(=O)n(C)c2cc(NC(=O)CCl)ccc21`, the EC50 was 12.2 µM. For `COc1ccccc1-c1cc(C(=O)Nc2cc(C)n(Cc3ccc(Cl)cc3)n2)no1`, the EC50 was 5.84 µM. `COC(=O)COc1ccc(S(=O)(=O)NCCC2=CCCCC2)cc1` gave an EC50 of 10.4 µM. `Cc1cccc(NC(=O)Nc2cccc(Oc3c(F)c(F)c(F)c(F)c3F)c2)c1` showed an EC50 of 15.3 µM. For `Cc1ccccc1CS(=O)(=O)c1nnc([C@H](CC(C)C)NC(=O)OC(C)(C)C)o1`, the EC50 was 12 µM. In the case of `Oc1c(CN2CCN(c3ccccn3)CC2)cc(Cl)c2cccnc12`, the EC50 is reported as 7.42 µM. `Cc1cc(C)n(CC(O)Cn2c3ccc(Br)cc3c3cc(Br)ccc32)c(=O)n1` (centres undefined) gave an EC50 of 10.7 µM. `FC(F)C(F)(F)C(F)(F)C(F)(F)c1cc(-c2ccccc2)n[nH]1` showed an EC50 of 8.28 µM. For `O=C1c2[nH]nc(-c3ccccc3O)c2C(c2cccc(Cl)c2)N1Cc1ccco1` (centres undefined), the EC50 was 11 µM. `O=C1NCCCC2c3cc(O)c4ccccc4c3OC12N1CCCCC1` (centres undefined) showed an EC50 of 3.25 µM. For `Cc1ccc(C)c(N2CCN(CCCNC(=O)Cn3cc4c(n3)CCC(C)C4)CC2)c1` (centres undefined), the EC50 was 9.5 µM. `N=c1c2c(ncn1CCN1CCOCC1)Oc1ccc3ccccc3c1C2c1ccccc1` (centres undefined) showed an EC50 of 11.9 µM. With `N=c1n(CCN2CCCCC2)c2ccccc2n1CC(O)c1cccc(Br)c1` (centres undefined) the EC50 was 9.51 µM. For `OC(C#Cc1ccccn1)c1cccs1` (centres undefined), the EC50 was 4.29 µM. Compound `COc1cc(N=c2ssnc2Cl)c(OC)cc1Cl` has an EC50 of 20.9 µM. With `COc1ccccc1NC(=O)CC1C(=O)NCCN1C(=O)Nc1ccc(Cl)c(Cl)c1` (centres undefined) the EC50 was 10.8 µM. `Cc1cccc(C)c1N1CCN(c2ccc3nnc(C(F)(F)F)n3n2)CC1` gave an EC50 of 5.78 µM. With `Cc1ccc2c(C)ccc(O)c2n1` the EC50 was 7.33 µM. In the case of `Oc1ccccc1NCC(O)Cn1ccc2ccccc21` (centres undefined), the EC50 is reported as 8.76 µM. Compound `Cc1cc2c(N=O)c(NO)ccc2[nH]1` has an EC50 of 5.96 µM. In the case of `Cc1nc2c(-c3ccccc3)c(C)[nH]n2c(=O)c1Cl`, the EC50 is reported as 10.5 µM. In the case of `CC(C)(C)c1nn(-c2ccccc2)c2[nH]c(=O)c(CNCc3ccc4c(c3)OCO4)cc12`, the EC50 is reported as 8.15 µM. For `Cc1ccc(-n2c(SCC(=O)Nc3ccc4c(c3)OCO4)nnc2-c2cccs2)cc1`, the EC50 was 8.21 µM. `CCc1ccc(-c2nc(CN3CCC(C(=O)N4CCN(c5ccccn5)CC4)CC3)c(C)o2)cc1` was tested, and the EC50 was 14.2 µM. `O=C(CCC1CCCC1)c1c(O)c2ccccc2oc1=O` was tested, and the EC50 was 4.67 µM. In the case of `Cc1ccsc1/C=C/C1=Cc2c(sc(NC(=O)CSc3n[nH]c(N)n3)c2C#N)C(C)(C)C1`, the EC50 is reported as 17.7 µM. With `CCCCCCn1c(O)c(C=NC2CCCCC2N)c(=O)[nH]c1=O` (centres undefined) the EC50 was 9.15 µM. Work on `COc1ccc(NC(=O)/C(Cl)=C(/Cl)S(=O)(=O)Cc2ccccc2)cn1` yielded an EC50 of 4.48 µM. `O=C(N/N=C/c1ccco1)c1cc(-c2ccc3ccccc3c2)n[nH]1` showed an EC50 of 9.25 µM. `CCOc1cc(/C=N\NC(=O)Cn2nc([N+](=O)[O-])cc2C)ccc1OCc1cccc2ccccc12` gave an EC50 of 20.7 µM. For `O=c1[nH]c2cc3c(cc2cc1C(c1nnnn1Cc1ccccc1)N1CCCCCC1)OCCO3` (centres undefined), the EC50 was 13.1 µM. For `Cc1cccc(-c2nnc(NC(=O)c3ccc(Cl)cc3)o2)c1`, the EC50 was 2.78 µM. `COc1ccc(NC(=O)c2ccccc2NC(=O)COc2ccccc2)cc1` gave an EC50 of 11.2 µM. For `C/C(CC1CC2=C(CC1(C)C)C(C)(C)CCC2)=N\NC(N)=S` (centres undefined), the EC50 was 4.89 µM.
